Reference: PMC3963460 (Synthesis, 2013)

Target: PKC rat-brain isozyme mixture
Experiment: Protein kinase C isozyme mixture competitive binding assay with
Settings: read-out: Kd of (^3H)PDBu; measured under these assay conditions
Procedure, shortened: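 Rat-brain PKC isozyme mixture in Tris-HCl pH 7.4 buffer with KCl, CaCl2 and BSA, plus phosphatidylserine vesicles; (3H)PDBu added in DMSO. Triplicate vials incubated at 37 °C for 90 min, then 15 min on ice. Nonspecific binding from an unlabelled analogue at 5 μM assay concentration. Filtered through poly(ethyleneamine)-soaked filters, washed with ice-cold 20 mM Tris pH 7.4, scintillation-counted.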

CCCC(=O)OC1C(C)C2(O)C(C=C(CO)CC3(O)C(=O)C(C)=CC32)C2C(C)(C)C12OC(=O)CCC (stereo not shown) [(^3H)PDBu, (^3H)phorbol dibutyrate]
Kd: 1.55 nM
